Calb biofilm kill – clotrimazole potentiators killing C. albicans biofilm, primary screen, 4-compound mixtures | C. albicans biofilm persisters + clotrimazole, fluorescence viability; primary screen in compound mixtures of four per well | inhibition, % at 7.6 µM | 120,000 compounds, 0.02% hits | AID 1242, 2008;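 active means inhibition above 30.3% in the primary screen of four-compound pools, then above 30% when the compound was retested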;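 further: compounds exposed to preformed 24 h biofilms for 48 h; 0% = untreated biofilm control and 100% = clotrimazole plus chlorhexidine kill blank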
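Test system: C. albicans biofilms. Buffer or medium: RPMI/MOPS medium, pH 7.0. Timing: 48 h compound exposure at 37 °C. Technique: Alamar Blue fluorescence. Evaluation: percent inhibition of biofilm viability.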
NCF1 inh – p47phox/p22phox peptide binding inhibitors, primary screen, biochemical, uHTS, NADPH oxidase regulatory subunit. Neutrophil cytosol factor 1 (Homo sapiens), P14598. fluorescence polarization, 2 h. inhibition, % at 24.7 µM. 220,000 compounds, 0.53% hits. AID 1274, 2008;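 active means inhibition above about 30%, limit read from the data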;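 further: 0% = p47phox with labelled peptide and 100% = labelled peptide alone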
Target sequence (P14598 whole entry, looked up): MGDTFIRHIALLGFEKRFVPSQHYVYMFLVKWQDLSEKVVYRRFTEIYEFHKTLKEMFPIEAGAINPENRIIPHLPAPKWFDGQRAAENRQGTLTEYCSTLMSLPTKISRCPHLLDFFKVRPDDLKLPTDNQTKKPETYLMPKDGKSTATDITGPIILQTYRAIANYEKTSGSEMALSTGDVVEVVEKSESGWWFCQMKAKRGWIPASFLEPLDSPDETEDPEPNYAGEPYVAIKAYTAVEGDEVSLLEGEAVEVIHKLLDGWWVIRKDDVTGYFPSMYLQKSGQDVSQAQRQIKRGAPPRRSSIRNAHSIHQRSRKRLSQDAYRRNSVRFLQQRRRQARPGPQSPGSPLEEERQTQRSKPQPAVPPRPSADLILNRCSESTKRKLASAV
WT yeast gro inh – growth inhibition of WT strain, primary screen, mitochondrial fusion inhibitor project, WT and mutant strains, chemical genetic; inhibition, % at 10 µM; 190,000 compounds, 2.1% hits; mitochondrial fusion phenotypic screen; in the data active means inhibition above about 58%; tested in S. cerevisiae
Arbovirus inh – antivirals against arbovirus infection, primary screen, cell-based, full library, 10K replicate subset; arbovirus infection cell-based antiviral screen; inhibition, % at 10 µM; 200,000 compounds, 0.37% hits; AID 1251, 2008; in the data active means inhibition above about 30%
Hck-Nef inh – inhibitors of Nef-activated human Hck kinase, primary screen, biochemical, Z-Lyte FRET, 384-well, Hck-YEEI | Tyrosine-protein kinase HCK (Homo sapiens), P08631 | Recombinant Hck-YEEI plus Nef, Z-Lyte FRET kinase assay | inhibition, % at 20 µM | 220,000 compounds, 0.68% hits | AID 463187, 2010;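 active means Hck-Nef kinase inhibition above about 50%, limit read from the data; inactive means inhibition below that limit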;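 further: 0% = DMSO with Hck plus Nef and 100% = Hck alone without Nef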
RAM inhibit – inhibitors of the yeast RAM network, primary screen, dse1pr::URA3 reporter, 5-FOA selection; S. cerevisiae dse1pr::URA3 reporter, 5-FOA growth OD615, 2 d; analog-sensitive cbk1-as2 kinase mutant strain; AID 868, 2007; 190,000 compounds, 1.8% hits; inhibition, % at 50 µM;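 active means inhibition above a set limit, 3 SD over mean compound inhibition, cut at about 8.4% in these data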;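 further: 0% = DMSO-only wells with no growth and 100% = 10 µM 1-NA-PP1 full growth; inhibition rescues growth on 5-FOA so higher OD means more RAM inhibition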
Starred values were filed as active, the others as inactive; . = no result given. A selection: hits, their analogues and other compounds. The true share with any hit is near 4.6%.

SMILES	Calb biofilm kill	NCF1 inh	WT yeast gro inh	Arbovirus inh	Hck-Nef inh	RAM inhibit
CNCc1ccccc1OCc1ccccc1F	2	-7	-6	-10	1	-1
Cc1ccccc1NC1=C(Cl)C(=O)OC1OC(=O)c1ccccc1C (stereo not given)	0	-7	68*	-2	25	6
CNc1nc(-c2ccc(OC)cc2)c(-c2ccc(OC)cc2)s1	17	-6	68*	-6	-1	1
Cc1cc(-c2ccccc2)nc(N(C)NC(=O)c2c(F)cccc2F)c1S(C)(=O)=O	.	115*	-6	4	-1	1
COc1ccc(OC)c(S(=O)(=O)Nc2ccc(O)c3ccccc23)c1	13	-12	62*	-37	5	2
Cc1ccc(/C(C#N)=C\c2cn(C)c3ccccc23)cc1	.	-16	53	-17	8	8.9*
COc1ccccc1-c1nnc2sc(COc3ccccc3)nn12	11	-10	10	-8	1	2
COc1ccc(OC)c(S(=O)(=O)Nc2c(C)cccc2C)c1	5	-4	5	-10	-8	1
CC(=O)Nc1nonc1NC(=O)c1ccc(C(C)(C)C)cc1	.	-3	-13	-1	1	2
Cc1ccc(CNC(=O)CCNC(=O)c2ccco2)cc1	.	-20	95*	4	1	0
CN(c1ccccc1C(=O)Nc1ccc(F)c(Cl)c1)S(C)(=O)=O	12	4	25	3	3	0
S=c1[nH]c(-c2ccccc2)cn1/N=C/c1cccc2ccccc12	8	-20	75*	-14	27	2
COC(=O)/C=C/c1sc2nc(C)cc(C)c2c1N=CN(C)C	2	1	-5	45*	20	0
COc1ccc(-c2cc(C(F)(F)F)nc(SCCC(=O)NCc3ccccc3)n2)cc1	.	-9	1	-3	-17	9.6*
O=C(Nc1ccccc1Cc1ccccc1)c1ccccc1NS(=O)(=O)c1ccc(Cl)s1	12	-14	76*	-40	6	7
COc1ccc(N(CC(=O)NCCSCc2ccco2)S(=O)(=O)c2ccccc2)cc1	17	-3	10	-10	26	9.3*
CCOc1ccc(-n2nc3c(=O)[nH]nc(C)c3c2C)cc1	8	57*	-9	-1	3	1
Cc1c(NC(=O)CSc2nc3c(cnn3-c3ccccc3)c(=O)[nH]2)c(=O)n(-c2ccccc2)n1C	13	5	4	2	3	11*
O=C1C2C3C=CC(C3)C2C(=O)N1CCCCCCN1C(=O)C2C3C=CC(C3)C2C1=O (stereo not given)	11	1	2	4	20	-1
COc1ccc(Nc2nc(N3CCCCC3)c3ccccc3n2)cc1	.	-9	75*	-39	1	2
Cc1ccc(C(c2c(C)n(C)n(-c3ccccc3)c2=O)c2c(C)n(C)n(-c3ccccc3)c2=O)s1	-2	-8	-6	-29	27	1
O=C1C=CC(=O)N1CCCCCCN1C(=O)C=CC1=O	18	6	92*	-5	-6	-1
C[n+]1c2n(c3ccccc31)N=C(c1cc(C(C)(C)C)c(O)c(C(C)(C)C)c1)CS2	9	-14	76*	-35	14	-1
S=C(NC1CCCCC1)N(CCc1ccccc1)CCc1ccccc1	22	-16	62*	16	2	7
COCCN1Cc2cccc(C(=O)Nc3ccc(C)cc3)c2C1=O	14	8	2	2	6	2
SMILES	Calb biofilm kill	NCF1 inh	WT yeast gro inh	Arbovirus inh	Hck-Nef inh	RAM inhibit
Cc1cccc(N2CCN(C(=O)C3COc4ccccc4O3)CC2)c1C (stereo not given)	16	-7	8	36*	1	6
CC(=O)Nc1ccc(S(=O)(=O)NNC(=O)c2sc(=S)n(C)c2C)cc1	24	-9	14	6	0	7
Cc1cccc(NC(=O)N2CCC(NC(=O)c3ccccc3C)CC2)c1	.	-8	2	-3	-1	9.6*
COc1ccc(CCC(=O)Nc2ccc(Cl)c(S(=O)(=O)N3CCCC3)c2)cc1	6	-39	.	.	-5	.
COc1ccc(Cn2c(CCC(=O)Nc3ccccc3OC)nc3cccnc32)cc1	24	-3	-3	4	28	7
O=C(NCc1ccc2c(c1)OCO2)c1ccc(COc2cccc(Cl)c2)o1	.	-15	69*	5	2	6
COc1nc(N2CCCCCC2)nc(N2CCCCCC2)n1	.	-1	64*	-14	-1	1
COc1ccc(/C=N/n2cnc3c([nH]c4ccc(F)cc43)c2=O)cc1CSc1ccccn1	1	-2	.	.	37	.
CCOc1cc(OCC)cc(C(=O)NC(=S)Nc2cccc(C(F)(F)F)c2)c1	.	-9	2	-7	0	11*
O=C(CCN1C(=O)/C(=C\c2cccs2)SC1=S)NC1=NCCS1	11	-20	76*	-4	2	4
CCCCn1c(=O)c(CCC(=O)OCC(=O)Nc2ccc(F)c(Cl)c2)nc2ccccc21	8	-11	-8	6	2	4
CCC(C)Nc1c([N+](=O)[O-])cc(C)cc1[N+](=O)[O-] (stereo not given)	.	-8	67*	1	1	2
CC(=O)c1cc2cc(O)ccc2o1	.	3	33	13	73*	1
CCOc1ccccc1-c1nc(C(N)=O)c2[nH]c(=O)n(-c3ccccc3)c2n1	.	2	-4	-1	-2	9.7*
COc1ccccc1CNC(=O)c1cc2c(=O)[nH]c3ccccc3c2n1C	8	0	-16	1	28	1
O=C(NCCN1CCOCC1)c1ccc(=O)oc1	.	-4	62*	9	-1	1
O=C(NCCCn1ccnc1)C(=O)NC1CCCCC1	29	-5	12	5	12	2
COc1ccccc1/C=N/NC(=O)c1nnn(-c2nonc2N)c1CSC1=NCCS1	12	-5	-10	-4	2	2
Cc1cccn2c(=O)c3cc(C(=O)NCC4CCCO4)c(=N)n(Cc4cccnc4)c3nc12 (stereo not given)	.	1	0	6	118*	1
CCOC(=O)c1cnc(SCC(C)C)nc1N	.	5	6	5	0	0
C=C(C)c1cccc(C(C)(C)NC(=O)N2CCCC(C)C2)c1 (stereo not given)	8	-14	-4	-8	13	1
Cc1ccc(-n2nnnc2-c2cnc(N3CCCC3)nc2C(F)(F)F)cc1	.	-11	6	-24	-20	1
